Assay results from ChEMBL document CHEMBL1125042, “Hypolipidemic activity of rifamycin derivatives” (J Med Chem, 1990).
Values after ≈ are worked out from the molar mass of the structure shown.

Assays:
[1] = organism: Rattus norvegicus; experiment: Compound was tested for hypolipidemic activity in male rats, cholesterol was determined in serum.; format: functional
In short: (§1)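 Male Wistar rats (200–230 g), eight per group, were dosed orally in PEG 400 at 8 a.m. for 4 days, plus a second dose at 4 p.m. on day 4. Rats were fasted 16 h and killed 16 h after the last dose. Sera from pairs of rats were pooled. LDL (up to 1.040 g/cm³) was separated by ultracentrifugation and the HDL infranatant taken. Cholesterol was measured enzymatically. Results are % versus vehicle control, mean ± SEM of four pools, Student's t test.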

[2] = organism: Rattus norvegicus; experiment: Hypolipidemic activity was determined in male rats, and high-density lipoprotein level was determined; format: functional; in short: as §1
[3] = system: Staphylococcus aureus; experiment: Antibacterial activity against Staphylococcus aureus 10B; format: functional
In short: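 Agar dilution on DST agar with 2-fold drug dilutions. Inoculum of 10⁴ viable S. aureus 10B was taken from liquid-nitrogen stock, thawed 30 min and not subcultured. It was applied by multipoint replicator and incubated overnight at 37 °C. MIC is the lowest concentration inhibiting growth relative to control cultures.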

[4] = organism: Rattus norvegicus; experiment: Hypolipidemic activity was determined in male rats, and low-density lipoprotein level was determined; format: functional; in short: as §1
[5] = system: Rattus norvegicus; experiment: Hypolipidemic activity was determined in male rats, and high-density lipoprotein level was determined at 100 mg/kg; format: functional; in short: as §1
[6] = system: Rattus norvegicus; experiment: Compound was tested for hypolipidemic activity in male rats, cholesterol was determined in serum at 100 mg/kg; format: functional; in short: as §1
[7] = system: Rattus norvegicus; experiment: Hypolipidemic activity was determined in male rats, and low-density lipoprotein level was determined at 100 mg/kg; format: functional; in short: as §1
[8] = system: Rattus norvegicus; experiment: Hypolipidemic activity was determined in male rats, and low-density lipoprotein level was determined at 30 mg/kg
[9] = system: Rattus norvegicus; experiment: Hypolipidemic activity was determined in male rats, cholesterol was determined in low-density lipoproteins at 100 mg/kg; format: functional, organism-based; design: dose 100 mg/kg
In short: (§2)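 Groups of eight male Wistar rats (200–230 g) dosed orally in PEG 400, either daily for 7 days (killed 24 h after the last dose) or for 4 days with a second dose on day 4 (killed 16 h later). Fasted 16 h. Paired sera pooled, lipoproteins separated by ultracentrifugation (1.006 and 1.040 g/cm³), HDL taken as the infranatant. Cholesterol measured enzymatically; % vs vehicle, mean ± SEM of four pools.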

[10] = system: Rattus norvegicus; experiment: Hypolipidemic activity was determined in male rats, and serum cholesterol level was determined at 100 mg/kg
[11] = system: Rattus norvegicus; experiment: Hypolipidemic activity was determined in male rats, cholesterol was determined in high-density lipoproteins at 100 mg/kg; format: functional, organism-based; design: dose 100 mg/kg; in short: as §2
[12] = system: Rattus norvegicus; experiment: Hypolipidemic activity was determined in male rats, cholesterol was determined in high-density lipoproteins at 30 mg/kg; format: functional, organism-based; design: dose 30 mg/kg; in short: as §2
[13] = system: Rattus norvegicus; experiment: Compound was tested for hypolipidemic activity in male rats, cholesterol level was determined in serum at 30 mg/kg; format: functional, organism-based; design: dose 30 mg/kg; in short: as §1
[14] = organism: Rattus norvegicus; settings: 30 mg/kg

| MIC [3] [µg/mL] | SMILES | Activity [1] [%] | Activity [2] [%] | Activity [4] [%] | Activity [5] [%] | Activity [6] [%] | Activity [7] [%] | Serum LDL-cholesterol [8] [%] | Serum LDL-cholesterol [9] [%] | Serum cholesterol [10] [%] | Serum HDL-cholesterol [11] [%] | Serum HDL-cholesterol [12] [%] | Serum cholesterol [13] [%] | Serum cholesterol [14] [%] |
| --- | --- | --- | --- | --- | --- | --- | --- | --- | --- | --- | --- | --- | --- | --- |
| 1 (≈ 1.08 µM) | COc1c(C)c2c3c4c1C(=O)C(=C(N1CCN(Cc5c(C)cc(C)cc5C)CC1)C4=O)NC(=O)/C(C)=C\C=C\C(C)C(O)C(C)C(O)C(C)C(OC(C)=O)C(C)C(OC)/C=C/OC(C)(O2)C3=O (stereo not given) | -4 | -6 | 1 |  |  |  |  |  |  |  |  |  |  |
| 0.003 (≈ 0.00365 µM) | CO[C@H]1/C=C/O[C@@]2(C)Oc3c(C)c(O)c4c(O)c(c(/C=N/N5CCN(C)CC5)c(O)c4c3C2=O)NC(=O)/C(C)=C\C=C\[C@H](C)[C@H](O)[C@@H](C)[C@@H](O)[C@@H](C)[C@H](OC(C)=O)[C@@H]1C [RIFAMPIN] |  |  |  | -27 | -30 | -31 |  |  |  |  |  |  |  |
|  | CCOC(=O)C(C)(C)Oc1ccc(Cl)cc1 |  |  |  |  |  |  | -8 | 14 | -30 | -34 | -13 | -15 |  |
|  | O=C(O)c1cccnc1 |  |  |  |  |  |  | -32 | -52 | -10 | -13 | -1 |  | -6 |
